Columns and labels:
Type in all cases: ADME, organism-based
Design in all cases: dose 16 mg/kg, route intravenous
Settings in all cases: in vivo; call rule not given here
[1] = Drug uptake in Wistar rat kidney proximal tubule S2 obtained after tissue digestion with 0.04% protease digestion for 2 hrs mins at 4 or 16 mg/kg, iv after 12 hrs post dose by light-microscopic immunocytochemistry
In short: (§1)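 Male Wistar rats (200–250 g) received a single tail-vein gentamicin dose (3 per time group), with saline-injected rats as controls. Under pentobarbital, rats were perfused with PBS, then 2% glutaraldehyde in 10 mM phosphate (pH 7.2), and kidneys postfixed overnight at 4°C. Paraffin sections (5 μm) were treated with 6% H₂O₂, 1.0% NaBH₄ and 1 N HCl, then protease at 30°C. Staining used rabbit anti-GM serum 1:5,000 (overnight, 4°C), then HRP anti-rabbit IgG with DAB.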

[2] = Drug uptake in Wistar rat kidney proximal tubule S1 obtained after tissue digestion with 0.04% protease digestion for 2 hrs mins at 4 or 16 mg/kg, iv after 12 hrs post dose by light-microscopic immunocytochemistry; in short: as §1
[3] = Drug uptake in Wistar rat kidney proximal tubule […] cells obtained after tissue digestion with 0.04% protease digestion for 15 mins at 4 or 16 mg/kg, iv after 12 hrs post dose by light-microscopic immunocytochemistry; in short: as §1
[4] = Drug uptake in Wistar rat kidney collecting duct cells obtained after tissue digestion with 0.04% protease digestion for 15 mins at 4 or 16 mg/kg, iv after 12 hrs post dose by light-microscopic immunocytochemistry; in short: as §1
[5] = Drug uptake in cytoplasm of Wistar rat kidney distal tubule cells obtained after tissue digestion with 0.04% protease digestion for 15 mins at 4 or 16 mg/kg, iv after 12 hrs post dose by light-microscopic immunocytochemistry; in short: as §1
[6] = Drug uptake in Wistar rat Kidney endothelium cells obtained after tissue digestion with 0.04% protease digestion for 2 hrs mins at 4 or 16 mg/kg, iv after 1 hrs post dose by light-microscopic immunocytochemistry; in short: as §1
[7] = Drug uptake in Wistar rat Kidney endothelium cells obtained after tissue digestion with 0.04% protease digestion for 15 mins to 60 mins at 4 or 16 mg/kg, iv after 1 hrs post dose by light-microscopic immunocytochemistry; in short: as §1
[8] = Drug uptake in Wistar rat Kidney endothelium cells obtained after tissue digestion with 0.04% protease digestion for 15 mins to 2 hrs mins at 4 or 16 mg/kg, iv after 12 hrs post dose by light-microscopic immunocytochemistry; in short: as §1
[9] = Drug uptake in Wistar rat Kidney glomeruli cells obtained after tissue digestion with 0.04% protease digestion for 15 mins to 2 hrs mins at 4 or 16 mg/kg, iv after 12 hrs post dose by light-microscopic immunocytochemistry; in short: as §1
[10] = Drug uptake in Wistar rat Kidney Henle's loop cells obtained after tissue digestion with 0.04% protease digestion for 15 mins to 2 hrs mins at 4 or 16 mg/kg, iv after 12 hrs post dose by light-microscopic immunocytochemistry; in short: as §1
[11] = Drug uptake in Wistar rat kidney collecting duct cells obtained after tissue digestion with 0.04% protease digestion for 30 mins at 4 or 16 mg/kg, iv after 12 hrs post dose by light-microscopic immunocytochemistry; in short: as §1
[12] = Drug uptake in Wistar rat kidney collecting duct cells obtained after tissue digestion with 0.04% protease digestion for 2 hrs at 4 or 16 mg/kg, iv after 12 hrs post dose by light-microscopic immunocytochemistry; in short: as §1
[13] = Drug uptake in cytoplasm of Wistar rat kidney distal tubule cells obtained after tissue digestion with 0.04% protease digestion for 2 hrs at 4 or 16 mg/kg, iv after 12 hrs post dose by light-microscopic immunocytochemistry; in short: as §1
[14] = Drug uptake in nuclei of Wistar rat kidney distal tubule cells obtained after tissue digestion with 0.04% protease digestion for 15 mins at 4 or 16 mg/kg, iv after 12 hrs post dose by light-microscopic immunocytochemistry; in short: as §1

In the case of GENTAMICIN, the Drug uptake [1] is reported as “Active”, the Drug uptake [2] is reported as “Active” and the Drug uptake [3] is reported as “Not Active”. The Drug uptake [4] was “Active”, the Drug uptake [5] was “Active” and the Drug uptake [6] was “Not Active”. The Drug uptake [7] was “Active”, the Drug uptake [8] was “Not Active” and the Drug uptake [9] was “Not Active”. For the same sequence, the Drug uptake [10] was “Not Active”, the Drug uptake [11] was “Active” and the Drug uptake [12] was “Not Active”. The Drug uptake [13] was “Not Active” and the Drug uptake [14] was “Active”.

Source: ChEMBL document CHEMBL1671656, “Light-microscopic immunocytochemistry for gentamicin and its use for studying uptake of the drug in kidney” (Antimicrob Agents Chemother, 2009)
